From PubChem
UHRF1 binding: UHRF1 methyl-DNA binding inhibition. Q96T88. UHRF1 binding to methylated oligo, TR-FRET. inhibition, % at 4.4 µM. hit rate 0.75% among 370,000. AID 687016; in the data active means inhibition above about 21%;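 further: UHRF1 SRA domain binding a hemimethylated CpG hairpin DNA probe; 0% = median of test compound wells and 100% = reference inhibitor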
ASAP1 GAP inh: blocks human ASAP1-stimulated Arf1 GTP hydrolysis; Q9ULH1; GDP FP detection; inhibition, % at 16.5 µM; hit rate 0.19% among 360,000; in the data active means inhibition above about 25%;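 further: 0% = vehicle with enzyme and substrate and 100% = no enzyme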
TCR-CD3 inh: blocks the human TCR-CD3 interaction. inhibition, % at 9.4 µM. TAMRA-labeled TCR probe fluorescence, biochemical. hit rate 0.37% among 360,000;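 further: recombinant mutant TCR 2C K166C tagged with TAMRA read by polarization; 0% = receptor in buffer alone and 100% = receptor with positive control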
LEDGF integ inh: blocks HIV-1 LEDGF/p75-dependent DNA integration | inhibition, % at 3.7 µM | hit rate 0.64% among 370,000 | AID 743269 | TR-FRET IN-LEDGF/p75 DNA integration, Eu/Cy5;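 active means inhibition above the screen-wide mean plus 3 SD, cut at about 13% in these data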;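 further: signal is the Cy5 over europium emission ratio at 671 and 618 nm; 0% = plate median of compound wells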
MBD2 DNA inh: blocks human MBD2 binding to methylated DNA; TR-FRET, MBD2 binding to methylated oligonucleotide; Q9UBB5; AID 686964; hit rate 0.31% among 370,000; inhibition, % at 4.4 µM; in the data active means inhibition above about 13%
Target sequence (Q9UBB5 whole entry, looked up): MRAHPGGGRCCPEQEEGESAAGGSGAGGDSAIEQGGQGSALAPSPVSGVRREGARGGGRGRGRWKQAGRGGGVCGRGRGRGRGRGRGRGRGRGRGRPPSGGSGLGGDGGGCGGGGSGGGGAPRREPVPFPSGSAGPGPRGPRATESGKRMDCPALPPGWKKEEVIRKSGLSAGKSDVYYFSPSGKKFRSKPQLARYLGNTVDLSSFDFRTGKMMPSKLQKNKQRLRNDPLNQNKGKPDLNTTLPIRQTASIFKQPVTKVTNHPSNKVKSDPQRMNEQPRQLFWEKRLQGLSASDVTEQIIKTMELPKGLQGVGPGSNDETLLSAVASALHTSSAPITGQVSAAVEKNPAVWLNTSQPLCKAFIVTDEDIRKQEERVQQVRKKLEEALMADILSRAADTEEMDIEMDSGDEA
ARFGAP1 inh: inhibits rat ARF GTPase activating protein 1; Q62848; Arfgap1-stimulated ARF1 GTP hydrolysis, GDP FP detection; inhibition, % at 16.5 µM; hit rate 0.26% among 360,000; AID 651572;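 active means inhibition above a per-plate limit, mean inhibition of low control wells plus 3 SD, cut at about 25% in these data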;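 further: 0% = DMSO wells with enzyme and 100% = wells lacking Arfgap1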
Target sequence (Q62848 1-136 limits assumed): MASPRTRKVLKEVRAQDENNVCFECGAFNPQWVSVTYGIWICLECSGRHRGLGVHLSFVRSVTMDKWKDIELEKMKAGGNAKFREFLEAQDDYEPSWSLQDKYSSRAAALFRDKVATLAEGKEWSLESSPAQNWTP
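Repeats: one replicate per compound; assay system: rat Arfgap1 catalytic domain, aa 1-136; times: enzyme reaction 120 min at 25 °C after 20 min preincubation; detection: FP of antibody-bound GDP Alexa 633 tracer, ex 620/em 688 nm; benchmarks: high control wells lacking Arfgap1, low control full reaction with DMSO; reagent: human ARF1(Δ1-17)-GTP substrate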
BSA probe FL: interferes with TAMRA-BSA probe, flagging TCR-CD3 hits; shares compounds with TCR-CD3 inh; inhibition, % at 9.4 µM; hit rate 10% among 1,200; TAMRA-labeled BSA probe fluorescence counterscreen; in the data active means inhibition above about 23%;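 further: 0% = buffer low control and 100% = reference high control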
TCR-CD3 conf: TCR-CD3 interaction inhibition, confirmation; shares compounds with TCR-CD3 inh; TAMRA-labeled TCR probe fluorescence binding assay; inhibition, % at 9.4 µM; hit rate 48% among 1,200
Numbers without * were called inactive; · = not tested or not shown. Most compounds without a hit are left out; they make up all but 2% or so of the library. Unless noted, no stated cut-off is given here; in the data, active means inhibition above about 19%; inactive means the rest.

SMILES | UHRF1 binding | ASAP1 GAP inh | TCR-CD3 inh | LEDGF integ inh | MBD2 DNA inh | ARFGAP1 inh | BSA probe FL | TCR-CD3 conf
CN(C)S(=O)(=O)c1cccc(NC(=O)COC(=O)c2cn(-c3ccccc3)nc2-c2ccccc2)c1 | 2.6 | 5.3 | 30.9* | 0.9 | -1.5 | 7.1 | 9.6 | 9.1
Cc1onc(-c2ccccc2)c1C(=O)NN=Cc1cc(Cl)cc(Cl)c1O | -14.1 | 2.4 | 27.3* | -5.6 | -0.7 | 2.1 | -12.2 | 33.5*
CC(=O)c1cnc2cc(-c3ccc(C)cc3)nn2c1C | -2.5 | -4.9 | 5.3 | -0.8 | 4.0 | -3.7 | · | ·
Oc1ccc(NCc2cccs2)cc1 | -1.8 | 0.3 | 21.3* | 13.3 | -1.0 | 7.7 | 1.7 | 6.2
Cc1ccccc1NP1(=O)OCCCN1Cc1ccccc1Cl (stereo not given) | 0.2 | 4.4 | -2.9 | -0.9 | -0.7 | -1.2 | · | ·
CC(C)(N[C@@H](Cc1c[nH]c2ccccc12)C(=O)NCCCc1ccccc1)C(=O)NCc1ccccc1 | -1.7 | · | · | 3.1 | 1.7 | · | · | ·
COc1cc(C(=O)N2CCCC(c3cc(C(=O)NCc4ccccc4)no3)C2)cc(OC)c1C (stereo not given) | -0.9 | 2.1 | -3.1 | -0.6 | -0.7 | 8.1 | · | ·
O=C(NNC(=O)c1ccccc1O)c1ccc(Cl)c(S(=O)(=O)N2CCCCC2)c1 | 0.9 | -0.5 | 27.0* | -8.1 | -6.0 | 1.3 | -10.0 | 19.8*
CC(C)CC1NC(=O)c2ccc(Cl)cc2-n2c1nc1cc(F)ccc1c2=O (stereo not given) | 4.8 | 14.0 | 169.5* | -1.6 | -0.7 | 6.6 | 5.4 | -1.5
Cc1c(Br)c(=O)oc2c(Br)c(O)c(O)cc12 | 30.8* | -0.1 | 25.0* | -3.4 | 10.2 | -2.7 | -9.3 | 17.4
c1ccc2c(-c3ccc4nncn4c3)cncc2c1 | -2.2 | -1.2 | 9.7 | 1.1 | -3.7 | -6.9 | · | ·
COc1cc([N+](=O)[O-])cc(/C=N/NC(=O)c2cccnc2)c1O | -7.5 | -6.0 | 32.0* | -2.7 | -15.6 | -8.5 | -11.0 | 19.4*
COc1cccc(NC(=O)c2cccc(S(=O)(=O)N3CCN(Cc4ccccc4)CC3)c2)c1 | -3.8 | -0.6 | 3.9 | 0.7 | -10.9 | 16.6 | · | ·
O=C(N/N=C/c1sc(=O)[nH]c1-[n+]1ccc2ccccc2c1)c1ccccc1[O-] | -13.7 | 2.9 | 33.2* | -1.8 | -7.5 | -5.5 | -9.0 | 23.9*
O=C(c1ccccc1)c1ccc2nc(-c3ccc(NC(=O)c4ccccc4Br)cc3)[nH]c2c1 | 2.3 | 1.8 | 33.6* | -2.2 | -6.8 | 11.6 | 11.8 | 12.1
COP(=O)(CC(=O)O)C(CC(C)C)NC(=O)OCc1ccccc1 (stereo not given) | -0.2 | · | · | -3.8 | 4.8 | · | · | ·
CN(Cc1ccccc1)C(=O)c1ccc(Cc2cn(C)c3ccccc23)nc1 | 6.8 | 7.2 | -0.7 | -1.3 | 3.2 | -8.0 | · | ·
C=C1CCCC2OC(CC3=CC4/C(C)=C/CC(C)CC(/C=C(\C)C(O)C5CC(O)C(O)C(CCC(O)/C=C/C(C)=C/CCC6=NCCC(C3)C64C)O5)OC(=O)CC3OC(C(O)C1)C(O)C3O)CC(O)C2O (stereo not given) | 3.6 | 12.3 | 1.8 | -0.5 | -0.5 | -9.3 | · | ·
CCCNC(=O)C(Cc1ccccc1)NC(=O)c1ccc(C(F)(F)F)cc1 (stereo not given) | 1.3 | 12.9 | 22.1* | -1.2 | -1.3 | 6.6 | -2.4 | 4.2
N#CC1=C(N)Oc2ccc3ccc(O)cc3c2C1c1ccsc1 (stereo not given) | 10.9 | -5.8 | 69.8* | 2.6 | 1.8 | 21.7 | 72.4* | 53.0*
O=C(c1cccn2c(=O)c3ccccc3nc12)N1CCN(c2ccccn2)CC1 | 2.4 | -1.4 | 3.0 | 2.7 | -4.2 | 16.4 | · | ·
Cc1ccc2c(NCc3ccco3)nc(NC(C)C)nc2c1 | -0.7 | -4.8 | -2.5 | -0.6 | -3.0 | -4.7 | · | ·
CCC(=O)N1CCc2cc(Br)c(S(=O)(=O)N3CCC(C(=O)NC(C)(C)C)CC3)cc21 | -1.1 | · | · | -0.7 | -0.7 | · | · | ·
O=C(O)c1ccccc1NS(=O)(=O)c1ccc(N/N=C/c2ccc(O)c(O)c2)c([N+](=O)[O-])c1 | 2.6 | 24.1 | 18.9* | 2.7 | 0.0 | 0.2 | 6.4 | 42.9*
CCCCCn1nnnc1C1(C)CCCCC(=O)N1Cc1ccco1 (stereo not given) | -4.9 | · | · | 6.1 | -6.2 | · | · | ·
SMILES | UHRF1 binding | ASAP1 GAP inh | TCR-CD3 inh | LEDGF integ inh | MBD2 DNA inh | ARFGAP1 inh | BSA probe FL | TCR-CD3 conf
COC(=O)C1CCN(S(=O)(=O)CCNC(=O)c2ccccc2)CC1 | 1.8 | -8.1 | 3.0 | -7.0 | -2.4 | 14.6 | · | ·
OCC(CO)(CO)N=Cc1c(O)ccc2ccccc12 | -5.8 | 0.6 | -3.6 | -0.1 | -3.1 | -6.6 | · | ·
Cc1ccc(C(=O)/C=C/NNC(=O)c2ccccc2O)cc1 | -5.1 | -4.6 | 19.0* | 2.0 | -7.3 | 6.0 | -11.5 | 11.8
CC(=O)Nc1c(-c2ccc(F)cc2)nc2ncccn12 | 2.1 | · | · | -4.0 | 5.2 | · | · | ·
O=C(NNC(=O)c1ccc2ccccc2c1O)Nc1ccc(F)cc1 | -3.6 | 4.5 | 32.0* | -1.7 | 2.7 | 0.0 | -4.8 | 29.4*
COC(=O)c1cc(O)c(O)c(O)c1 | 4.6 | -9.7 | 22.1* | -1.4 | 4.7 | 1.7 | -1.0 | 20.0*
CC1Sc2ccc(S(=O)(=O)CCC(=O)N3CCCC3)cc2NC1=O (stereo not given) | -0.4 | -4.4 | 2.9 | -3.0 | 0.3 | 5.0 | · | ·
COC(=O)[C@]12CCCCC=C1N(Cc1ccccc1)C(=O)[C@H](CC(=O)N1CCSCC1)C2 | -0.2 | 5.1 | -7.3 | -3.7 | 0.8 | 16.8 | · | ·
COc1ccccc1OCc1ccc(C(=O)Nc2ccncc2)o1 | 2.1 | -2.7 | 31.6* | -1.9 | -1.2 | -11.8 | 2.9 | 0.8
COc1ccc(NC(=O)CSCC(=O)Nc2sccc2C#N)cc1 | 0.6 | -2.9 | 21.3* | -1.9 | 0.9 | 4.0 | 9.4 | 5.1
CCOC(=O)c1sc(NC(=O)C(CC)OC(=O)c2ccco2)nc1C (stereo not given) | 0.3 | 6.5 | 19.4* | 2.1 | 0.1 | 4.3 | -1.3 | -0.9
CC(C)CNC(=O)OCc1cn(Cc2ccccc2C(F)(F)F)nn1 | -1.5 | · | · | -0.8 | -0.7 | · | · | ·
COc1ccc(C(=O)NNC(=S)NC(=O)c2ccc(F)cc2)cc1Br | -3.0 | 2.8 | 19.9* | 0.7 | 5.8 | 0.0 | -5.1 | 5.3
O=c1c2c(-c3ccc(Cl)cc3)csc2ncn1/N=C/c1cccc([N+](=O)[O-])c1O | -1.3 | 4.0 | 30.2* | 3.2 | 0.0 | 6.5 | -10.5 | 28.9*
COC(=O)C1=C(C)N(C)C(=NCc2cc(OC)c(OC)c(OC)c2)NC1c1cccc(Cl)c1 (stereo not given) | -1.7 | -2.2 | 3.0 | 1.0 | -8.6 | 1.2 | · | ·
